Reference: ChEMBL document CHEMBL1122246, “Analgesic narcotic antagonists. 15. Potent narcotic agonist 7 beta-(arylalkyl)-4,5 alpha-epoxymorphinans” (1983)

Tested on: Mus musculus
Assay: Narcotic agonist activity using acetic acid induced writhing in the mouse upon subcutaneous administration
Assay type: functional
Settings: not given
Outline: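 Mouse acetic acid writhing test with subcutaneous dosing. Salt forms were given in distilled water; free bases were dissolved by adding 1 N HCl and then diluted.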

| Structure (SMILES) | ED50 |
| --- | --- |
| COc1ccc2c3c1O[C@H]1[C@H]4OC[C@@]4(C(O)c4ccccc4)CC4[C@@H](C2)N(C)CC[C@@]341 (stereo partly specified) | 11.9 µM/kg |

Same assay, conditions: Mus musculus, sc; read-out: ED50

| Structure (SMILES) | ED50 |
| --- | --- |
| Oc1ccc2c3c1OC1C4OC[C@@]4(CCc4ccccc4)CC4C(C2)N(CC2CC2)CCC341 (single isomer, unassigned) | 0.04 µmol/kg |
| COc1ccc2c3c1OC1[C@@H](O)[C@](C)(CCc4ccccc4)CC4C(C2)N(CC2CCC2)CCC341 (stereo partly specified) | 1 µmol/kg |
| C[C@@]1(CCc2ccccc2)CC2C3Cc4ccc(O)c5c4C2(CCN3CC2CCC2)C(O5)C1=O (stereo partly specified) | 0.04 µmol/kg |
| COc1ccc2c3c1OC1[C@H](O)[C@](CO)(CCCc4ccccc4)CC4C(C2)N(CC2CC2)CCC341 (stereo partly specified) | 0.13 µmol/kg |
| CN1CCC23c4c5ccc(O)c4OC2[C@H](O)[C@](CO)(CCCCCc2ccccc2)CC3C1C5 (stereo partly specified) | 12 µmol/kg |
| COc1ccc2c3c1O[C@H]1C(=O)CC[C@H]4[C@@H](C2)N(C)CC[C@]314 [HYDROCODONE] | 2.4 µmol/kg |
| CN1CCC23c4c5ccc(O)c4OC2[C@H]2OC[C@@]2(CCCc2ccccc2)CC3C1C5 (stereo partly specified) | 0.019 µmol/kg |
| COc1ccc2c3c1OC1[C@H]4OC[C@@]4(CCc4ccccc4)CC4C(C2)N(C)CCC341 (stereo partly specified) | 0.9 µmol/kg |
| COc1ccc2c3c1OC1[C@H]4OC[C@@]4(CCCCc4ccccc4)CC4C(C2)N(CC2CCC2)CCC341 (stereo partly specified) | 2.8 µmol/kg |
| COc1ccc2c3c1OC1[C@H](O)[C@](CO)(CCCCCc4ccccc4)CC4C(C2)N(CC2CC2)CCC341 (stereo partly specified) | 0.4 µmol/kg |
| C[C@@]1(CCCCc2ccccc2)CC2C3Cc4ccc(O)c5c4C2(CCN3CC2CCC2)C(O5)C1=O (stereo partly specified) | 0.17 µmol/kg |
| COc1ccc2c3c1OC1[C@H]4OC[C@@]4(CCCc4ccccc4)CC4C(C2)N(CC2CCC2)CCC341 (stereo partly specified) | 4.4 µmol/kg |
| COc1ccc2c3c1OC1[C@H](O)[C@](CO)(CCCc4ccccc4)CC4C(C2)N(C)CCC341 (stereo partly specified) | 0.39 µmol/kg |
| COc1ccc2c3c1O[C@H]1[C@H](O)[C@](CO)(C(O)c4ccccc4)CC4[C@@H](C2)N(C)CC[C@@]341 (stereo partly specified) | 2.3 µmol/kg |
| COc1ccc2c3c1OC1[C@H](O)[C@](CO)(CCCc4ccccc4)CC4C(C2)N(CC2CCC2)CCC341 (stereo partly specified) | 0.04 µmol/kg |
| COc1ccc2c3c1OC1[C@H](O)[C@](CO)(CCc4ccccc4)CC4C(C2)N(CC2CCC2)CCC341 (stereo partly specified) | 0.7 µmol/kg |
| CC[C@]1(CO)CC2C3Cc4ccc(OC)c5c4C2(CCN3C)C(O5)[C@@H]1O (stereo partly specified) | 2.7 µmol/kg |
| COc1ccc2c3c1OC1[C@H](O)[C@@](/C=C/CCCCc4ccccc4)(CO)CC4C(C2)N(C)CCC341 (stereo partly specified) | 13.9 µmol/kg |
| COc1ccc2c3c1OC1[C@H](O)[C@](CO)(CCCCCc4ccccc4)CC4C(C2)N(C)CCC341 (stereo partly specified) | 2.3 µmol/kg |
| COc1ccc2c3c1OC1[C@H](O)[C@@](C=CCCCc4ccccc4)(CO)CC4C(C2)N(C)CCC341 (stereo partly specified) | 4 µmol/kg |
| OC[C@@]1(CCc2ccccc2)CC2C3Cc4ccc(O)c5c4C2(CCN3CC2CC2)C(O5)[C@@H]1O (stereo partly specified) | 0.95 µmol/kg |
| CCCC[C@]1(CO)CC2C3Cc4ccc(O)c5c4C2(CCN3C)C(O5)[C@@H]1O (stereo partly specified) | 0.56 µmol/kg |

| Structure (SMILES) | ED50 |
| --- | --- |
| CN1CCC23c4c5ccc(O)c4OC2[C@H]2OC[C@@]2(CCCCCc2ccccc2)CC3C1C5 (stereo partly specified) | 0.028 µmol/kg |
| OC[C@@]1(CCc2ccccc2)CC2C3Cc4ccc(O)c5c4C2(CCN3CC2CCC2)C(O5)[C@@H]1O (stereo partly specified) | 2.5 µmol/kg |
| COc1ccc2c3c1OC1[C@@H](O)[C@](C)(CCCCc4ccccc4)CC4C(C2)N(CC2CC2)CCC341 (stereo partly specified) | 0.5 µmol/kg |
| OC[C@@]1(CCCCCc2ccccc2)CC2C3Cc4ccc(O)c5c4C2(CCN3CC2CC2)C(O5)[C@@H]1O (stereo partly specified) | > 19 µmol/kg |
| OC[C@@]1(CCCCCc2ccccc2)CC2C3Cc4ccc(O)c5c4C2(CCN3CC2CCC2)C(O5)[C@@H]1O (stereo partly specified) | > 18 µmol/kg |
| COc1ccc2c3c1OC1[C@@H](O)[C@](C)(CCCCc4ccccc4)CC4C(C2)N(CC2CCC2)CCC341 (stereo partly specified) | 11.3 µmol/kg |
| COc1ccc2c3c1O[C@H]1[C@@H](O)C=C[C@H]4[C@@H](C2)N(C)CC[C@@]341 [CODEINE] | 10.3 µmol/kg |
| COc1ccc2c3c1OC1[C@H]4OC[C@@]4(CCCCc4ccccc4)CC4C(C2)N(C)CCC341 (stereo partly specified) | 0.005 µmol/kg |
| Oc1ccc2c3c1OC1C4OC[C@@]4(CCc4ccccc4)CC4C(C2)N(CC2CCC2)CCC341 (single isomer, unassigned) | 0.39 µmol/kg |
| OC[C@@]1(CCCCc2ccccc2)CC2C3Cc4ccc(O)c5c4C2(CCN3CC2CCC2)C(O5)[C@@H]1O (stereo partly specified) | 21.3 µmol/kg |
| Oc1ccc2c3c1OC1C4OC[C@@]4(CCCc4ccccc4)CC4C(C2)N(CC2CC2)CCC341 (single isomer, unassigned) | 0.003 µmol/kg |
| COc1ccc2c3c1OC1C(=O)[C@](C)(CCCCc4ccccc4)CC4C(C2)N(CC2CC2)CCC314 (stereo partly specified) | 2 µmol/kg |
| COc1ccc2c3c1O[C@H]1[C@H]4OC[C@@]4(C(O)c4ccccc4)CC4[C@@H](C2)N(C)CC[C@@]341 (stereo partly specified) | 6.8 µmol/kg |
| COc1ccc2c3c1OC1C(=O)[C@](C)(CCc4ccccc4)CC4C(C2)N(CC2CCC2)CCC314 (stereo partly specified) | 0.19 µmol/kg |
| OC[C@@]1(CCCc2ccccc2)CC2C3Cc4ccc(O)c5c4C2(CCN3CC2CC2)C(O5)[C@@H]1O (stereo partly specified) | 0.47 µmol/kg |
| COc1ccc2c3c1OC1C(=O)[C@](C)(CCCCc4ccccc4)CC4C(C2)N(CC2CCC2)CCC314 (stereo partly specified) | 5.6 µmol/kg |
| CCCC[C@]1(CO)CC2C3Cc4ccc(OC)c5c4C2(CCN3C)C(O5)[C@@H]1O (stereo partly specified) | 13.7 µmol/kg |
| COc1ccc2c3c1OC1[C@H](O)[C@](CO)(CCCCc4ccccc4)CC4C(C2)N(CC2CC2)CCC341 (stereo partly specified) | 0.22 µmol/kg |
| CN1CCC23c4c5ccc(O)c4OC2[C@H](O)[C@](CO)(CCc2ccccc2)CC3C1C5 (stereo partly specified) | 0.004 µmol/kg |
| COc1ccc2c3c1OC1[C@H]4OC[C@@]4(CCCCc4ccccc4)CC4C(C2)N(CC2CC2)CCC341 (stereo partly specified) | 0.61 µmol/kg |
| CN1CCC23c4c5ccc(O)c4OC2[C@H](O)[C@](CO)(CCCc2ccccc2)CC3C1C5 (stereo partly specified) | 0.85 µmol/kg |
| COc1ccc2c3c1OC1[C@H](O)[C@](CO)(CCCCc4ccccc4)CC4C(C2)N(CC2CCC2)CCC341 (stereo partly specified) | 0.52 µmol/kg |

| Structure (SMILES) | ED50 |
| --- | --- |
| COc1ccc2c3c1OC1[C@H]4OC[C@@]4(CCCCCc4ccccc4)CC4C(C2)N(C)CCC341 (stereo partly specified) | 1.3 µmol/kg |
| C=C[C@]1(CO)CC2C3Cc4ccc(OC)c5c4C2(CCN3C)C(O5)[C@@H]1O (stereo partly specified) | > 28 µmol/kg |
| Oc1ccc2c3c1OC1[C@H]4OC[C@@]4(CCCc4ccccc4)CC4C(C2)N(CC2CCC2)CCC341 (stereo partly specified) | 0.06 µmol/kg |
| C[C@@]1(CCCCc2ccccc2)CC2C3Cc4ccc(O)c5c4C2(CCN3CC2CC2)C(O5)C1=O (stereo partly specified) | 0.11 µmol/kg |
| COc1ccc2c3c1OC1[C@H](O)[C@](CO)(CCCCCc4ccccc4)CC4C(C2)N(CC2CCC2)CCC341 (stereo partly specified) | 0.3 µmol/kg |
| CN1CCC23c4c5ccc(O)c4OC2[C@H](O)[C@](CO)(CCCCc2ccccc2)CC3C1C5 (stereo partly specified) | 0.003 µmol/kg |
| CN1CCC23c4c5ccc(O)c4OC2[C@H](O)[C@](CO)(CCCCCCc2ccccc2)CC3C1C5 (stereo partly specified) | > 19 µmol/kg |
| COc1ccc2c3c1OC1[C@H](O)[C@](CO)(CCCCc4ccccc4)CC4C(C2)N(C)CCC341 (stereo partly specified) | 0.014 µmol/kg |
| COc1ccc2c3c1OC1C4OC[C@@]4(CCc4ccccc4)CC4C(C2)N(CC2CC2)CCC341 (single isomer, unassigned) | 0.57 µmol/kg |
| COc1ccc2c3c1OC1[C@H](O)[C@](CO)(CCc4ccccc4)CC4C(C2)N(C)CCC341 (stereo partly specified) | 0.028 µmol/kg |
| COc1ccc2c3c1OC1[C@H]4OC[C@@]4(CCc4ccccc4)CC4C(C2)N(CC2CCC2)CCC341 (stereo partly specified) | > 16 µmol/kg |
| Oc1ccc2c3c1OC1[C@H]4OC[C@@]4(CCCCc4ccccc4)CC4C(C2)N(CC2CC2)CCC341 (stereo partly specified) | 0.015 µmol/kg |
| Oc1ccc2c3c1OC1C4OC[C@@]4(CCCCc4ccccc4)CC4C(C2)N(CC2CCC2)CCC341 (single isomer, unassigned) | 0.05 µmol/kg |
| COc1ccc2c3c1OC1[C@H](O)[C@](CO)(CCc4ccccc4)CC4C(C2)N(CC2CC2)CCC341 (stereo partly specified) | 0.61 µmol/kg |
| COc1ccc2c3c1OC1[C@H]4OC[C@@]4(CCCc4ccccc4)CC4C(C2)N(C)CCC341 (stereo partly specified) | 0.046 µmol/kg |
| CN1CCC23c4c5ccc(O)c4OC2[C@H]2OC[C@@]2(CCCCc2ccccc2)CC3C1C5 (stereo partly specified) | 0.024 µmol/kg |
| COc1ccc2c3c1OC1[C@H](O)[C@@](/C=C/Cc4ccccc4)(CO)CC4C(C2)N(C)CCC341 (stereo partly specified) | 1.1 µmol/kg |
| CN1CCC23c4c5ccc(O)c4OC2[C@H]2OC[C@@]2(CCc2ccccc2)CC3C1C5 (stereo partly specified) | 0.048 µmol/kg |
| OC[C@@]1(CCCc2ccccc2)CC2C3Cc4ccc(O)c5c4C2(CCN3CC2CCC2)C(O5)[C@@H]1O (stereo partly specified) | 0.57 µmol/kg |
| COc1ccc2c3c1OC1[C@H](O)[C@](CO)(CCCCCCc4ccccc4)CC4C(C2)N(C)CCC341 (stereo partly specified) | 4.5 µmol/kg |
| OC[C@@]1(CCCCc2ccccc2)CC2C3Cc4ccc(O)c5c4C2(CCN3CC2CC2)C(O5)[C@@H]1O (stereo partly specified) | 11 µmol/kg |
